Only some compounds are listed: those with a hit (about 3.7% of all), similar ones and a draw of the others.
KCNK3 inh: human KCNK3 channel inhibitors, primary screen, CHO cells, FluxOR thallium flux, B-score. Potassium channel subfamily K member 3 (Homo sapiens), O14649. B-score at 10 µM. FluxOR fluorescence; stronger effect = lower value. 340,000 tested, 0.84% active. AID 602410, 2012;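 active = B-score under library mean minus 4 SD, starting fluorescence ratio at most library mean plus 5 SD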;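 note: more negative B-score means stronger inhibition of thallium flux through KCNK3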
hERG protect: hERG rescue from dofetilide block, primary screen, cell-based, CHO-hERG, FluxOR thallium flux, dofetilide IC70; dofetilide IC70 present; activation (rescue from dofetilide block), less the hit threshold, % at 10 µM; 310,000 tested, 0.51% active; AID 1511, 2009;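 active = activation above the mean of controls blocked by dofetilide plus 5 SD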;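 note: thallium influx through hERG after potassium depolarization seen as dye fluorescence rise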
Kir21 block: inhibitors of mouse Kir2.1 inward-rectifier potassium channel. Inward rectifier potassium channel 2 (Mus musculus), P35561. HEK293-Kir2.1, FluxOR thallium flux fluorescence; stronger effect = lower value. B-score at 10 µM. 310,000 tested, 0.85% active;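 active = fluorescence ratio B-score at or below minus 3 SD of library scores, with starting-brightness B-score within 2 SD, cut at about -4.2 in these data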;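 note: channel flux triggered by added potassium and thallium sulfate stimulus; B-score of peak minus minimum fluorescence over baseline after thallium stimulus; more negative B-score means stronger Kir2.1 block with less thallium influx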
KCNQ1 act: potentiators or activators of KCNQ1 channel, primary screen, cell-based, thallium flux, high-throughput. CHO-K1 KCNQ1, thallium flux FluxOR fluorescence; stronger effect = higher value. AID 2648, 2010. 310,000 tested, 0.35% active. Potassium voltage-gated channel subfamily KQT member 1 (Homo sapiens), P51787. B-score at 10 µM;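 active = fluorescence ratio B-score, a plate-corrected score, at least three library SD, with initial intensity B-score within 5 SD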
Target sequence (P51787 whole entry, looked up): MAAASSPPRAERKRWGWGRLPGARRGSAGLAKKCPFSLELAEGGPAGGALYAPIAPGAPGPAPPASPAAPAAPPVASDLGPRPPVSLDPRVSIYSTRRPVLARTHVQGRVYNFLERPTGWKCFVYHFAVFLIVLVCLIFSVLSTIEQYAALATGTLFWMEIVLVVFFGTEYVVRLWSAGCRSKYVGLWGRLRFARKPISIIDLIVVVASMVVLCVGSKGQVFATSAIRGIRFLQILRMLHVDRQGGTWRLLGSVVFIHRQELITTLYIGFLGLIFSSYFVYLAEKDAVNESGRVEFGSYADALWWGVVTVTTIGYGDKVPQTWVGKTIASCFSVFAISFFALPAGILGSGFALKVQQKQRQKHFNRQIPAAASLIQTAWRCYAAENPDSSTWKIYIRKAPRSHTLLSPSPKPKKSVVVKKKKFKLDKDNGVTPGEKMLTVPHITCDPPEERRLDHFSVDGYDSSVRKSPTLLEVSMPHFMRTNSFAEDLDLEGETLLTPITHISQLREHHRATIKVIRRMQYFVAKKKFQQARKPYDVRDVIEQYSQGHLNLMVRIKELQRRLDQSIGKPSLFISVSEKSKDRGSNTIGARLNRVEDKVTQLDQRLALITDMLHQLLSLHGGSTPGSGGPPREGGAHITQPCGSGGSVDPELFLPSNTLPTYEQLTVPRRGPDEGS
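System: Stable KCNQ1 CHO-K1 line | Incubation: 90 min dye loading and 20 min compound exposure, both at room temperature | Measure: Ratio B score | Medium: Assay buffer for compound exposure, DMSO matched across wells | Compound dosing: Single-concentration screen | Probe or stimulus: K+/Tl+ depolarizing stimulus | Measured by: Kinetic FluxOR fluorescence, 10 s baseline plus 110 s post-stimulus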
KCNQ1 inh: inhibitors of human KCNQ1 channel, primary screen, cell-based, thallium flux, high-throughput. Potassium voltage-gated channel subfamily KQT member 1 (Homo sapiens), P51787. CHO-K1 KCNQ1, FluxOR thallium flux fluorescence; stronger effect = higher value. B-score at 10 µM. 310,000 tested, 1.3% active. AID 2642, 2010;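 active = compounds whose thallium flux B-score, printed positive for inhibition, exceeds three library SD while starting fluorescence stays within three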;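 note: channel opened by potassium depolarization with thallium stimulus after 20 min compound exposure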
KCNK9 inh: KCNK9 potassium channel inhibitors, primary screen, HEK293 cells, thallium flux; Potassium channel subfamily K member 9 (Homo sapiens), Q9NPC2; FluxOR thallium flux fluorescence; stronger effect = lower value; B-score at 10 µM; 310,000 tested, 1.2% active; AID 488922, 2010;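 active = ratio B-score over 3 SD below the library mean, with starting fluorescence within 5 SD of its mean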;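 note: negative B-score means less thallium flux so channel inhibition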
Active calls of the source: *; i = inactive; / = not tested or not shown.

SMILES	KCNK3 inh	hERG protect	Kir21 block	KCNQ1 act	KCNQ1 inh	KCNK9 inh
COc1cc(CN2CCCC(C(=O)c3sccc3C)C2)cc(OC)c1O (centres undefined)	i	-7	-0.03	i	i	i
Cc1ccc(/C=C2\C(=O)NC(=S)N(c3ccc(F)cc3)C2=O)s1	i	11*	-1.7	i	i	i
O=C(COc1ccc(Cl)cc1)N(c1ccc(Cl)cc1)C1CN2CCC1CC2 (centres undefined)	i	-7	-0.59	i	i	i
C/C(=N\NC(=O)c1ccccc1Cl)c1c(O)n(C2CCCCC2)c(=O)[nH]c1=O	i	-15	-0.41	i	i	i
COC(=O)C1=C(c2cc3ccccc3s2)C[C@@H]2CC[C@H]1N2C(=O)NCCNC(C)=O	i	-2	-1.3	i	i	i
O=S(=O)(NC1CCCCC1)OCC(Cl)(Cl)Cl	i	-5	0.11	i	i	i
COC(=O)C1=C(c2cc3ccccc3o2)C[C@@H]2CC[C@H]1N2C(=O)NCc1ccco1	i	-3	0.11	i	i	i
COc1ccccc1OCCCn1cc(C(C)=O)c2ccccc21	i	-20	-2.3	i	i	i
O=c1[nH]c(=S)n(CCC2=CCCCC2)c(O)c1C=NC1CCN(Cc2ccccc2)CC1	i	-23	0.77	i	7*	i
O=S(=O)(c1ccc(F)cc1)N1CCCCC1c1cccnc1 (centres undefined)	i	-6	-4.9*	i	i	i
Cn1c(O)c(/C=C/C=Nc2ccccc2)c(=O)n(C)c1=O	i	-11	-2.4	i	i	i
Cc1ccc(NP(=O)(Oc2ccccc2F)Oc2ccccc2F)cc1	i	-13	-0.83	i	6*	i
Cc1cc(N2CCCCC2)ccc1C=C1C(=O)N(C)C(=S)N(C)C1=O	i	-9	-0.43	i	i	i
O=C(c1cccc(Cl)c1)C1CCCN(Cc2cccc3cnccc23)C1 (centres undefined)	i	-11	-2.1	i	i	i
Cn1cccc1/C=C1\C(=O)NC(=O)N(Cc2ccco2)C1=O	i	-9	1.1	i	i	i
COc1ccc(CNCCc2cccc(F)c2)c2ccccc12	/	-11	-18*	i	i	i
CC1=CC2OC3CC4OC(=O)C=CC=CC(C(C)O)OCC(O)C5(C)OC5C(=O)OCC2(CC1O)C4(C)C31CO1 (centres undefined)	i	/	/	/	/	/
O=c1[nH]c(=S)[nH]c(O)c1/C=C1/C=c2ccccc2=N1	i	45*	-0.72	i	i	i
O=C1c2ccccc2C2(c3ccc(Cl)cc3)NCCN12 (centres undefined)	i	4.8*	-0.08	i	i	i
Cc1ccccc1CCNCc1ccc(Br)cc1	i	-12	-9.6*	i	i	i
COc1cccc(NP(=O)(Oc2ccccc2)Oc2ccccc2)c1	i	-17	-0.66	i	i	i
C/C(=N\NC(=O)c1ccccc1O)c1c(O)n(C2CCCCC2)c(=O)[nH]c1=O	i	-15	-2	i	6*	i
CN(C)c1ccc(-[n+]2c(-c3ccccc3)cc(-c3ccccc3)cc2-c2ccccc2)cc1	-9*	-35	-15*	i	12*	i
c1ccc(-c2ccc(-c3n(-c4ccccn4)c4ccccc4[n+]3-c3ccccn3)cc2)cc1	i	-31	-1.5	i	9*	i
CC(=O)OC(C)(C)/C=C/C(=O)C(C)(O)C1[C@H](O)C[C@@]2(C)C3CC=C4C(CC[C@@H](O)C4(C)C)[C@]3(CO)C(=O)C[C@]12C (some centres undefined)	i	3	-1.1	13*	i	i
SMILES	KCNK3 inh	hERG protect	Kir21 block	KCNQ1 act	KCNQ1 inh	KCNK9 inh
COC(=O)C1=C(c2cc3ccccc3s2)C[C@@H]2CC[C@H]1N2C(=O)NCc1ccc(C(F)(F)F)cc1	i	-6	-0.61	i	i	i
CCCCNC(C)Cc1ccccc1 (centres undefined)	i	/	/	/	/	/
Cc1ccc(NP(=O)(Oc2ccccc2)Oc2ccccc2)cc1	i	/	/	/	/	/
CN[C@@H]1C[C@@H](c2ccc(Cl)c(Cl)c2)c2ccccc21	/	-19	-11*	i	i	i
O=c1[nH]c(=O)n(-c2ccc(F)cc2)c(O)c1/C=C1\C=Nc2ccccc21	i	-8	0.48	i	9*	i
CC12CCC3C(CCC4CC(=O)OCC43C)C1CCC2O (centres undefined)	i	/	/	/	/	/
COc1ccc(CC(C)NCCC(c2ccccc2)c2ccccc2)cc1 (centres undefined)	i	-28	-3.1	i	6*	i
CC(=O)C1C(N2CC2)CC2C3CCC4=CC(=O)CCC4(C)C3CCC21C (centres undefined)	i	/	/	/	/	/
CCCCCCOc1ccc(CN2CCN(C)CC2)cc1	i	-12	-4.8*	i	i	i
CC1CCC(NCCc2ccc3c(c2)OCO3)CC1 (centres undefined)	i	-5	0.39	i	i	i
CCOP1(=S)Oc2cc3c(cc2C(C(=O)OC)(C(F)(F)F)O1)OCO3 (centres undefined)	i	-9	0.02	i	i	i
COc1ccc2c(c1)/C(=C/c1cnc[nH]1)C(=O)N2	i	1	0.57	8*	i	i
O=C(CSC1c2ccccc2-c2ccccc21)N/N=C/c1ccccc1O	i	-12	0.18	i	9*	i
CCN(CC)c1ccc(/C=C2\C(=O)NC(=S)N(c3ccc(OC)cc3OC)C2=O)o1	i	-23	-7	i	6*	i
O=C(Nc1ccc(F)cc1F)c1cccnc1Oc1cccc(C(F)(F)F)c1	i	-4	0.54	i	i	i
Clc1ccc(C[n+]2c(-c3ccccc3)cc(-c3ccccc3)cc2-c2ccccc2)cc1	i	-36	-13*	i	13*	-8.3*
CCn1c(O)c(C=Nc2ccc(N3CCOCC3)cc2)c(=O)n(CC)c1=S	i	-19	-0.69	i	7*	i
CC(=O)c1ccc(NC2=NCCCS2)cc1	i	-6	0.27	i	i	i

Screening results from PubChem.
